This is an account of results in ChEMBL document CHEMBL2046322, “Discovery of 1,3-Diaminobenzenes as Selective Inhibitors of Platelet Activation at the PAR1 Receptor” (ACS Med Chem Lett, 2012).

Each structure is given as a SMILES string. In brackets after ≈: the same amount, converted by molar mass. Activity calls are given as the source filed them. The calls are words filed in the database; no cut-off is given here.

The test system of series [1] is Plasma. Briefly: Plasma protein binding in mouse. Type of series: ADME, cell-free.
The target of series [2] is T1, Proteinase-activated receptor 1 (Homo sapiens) (UniProt P25116).
T1 sequence (whole entry): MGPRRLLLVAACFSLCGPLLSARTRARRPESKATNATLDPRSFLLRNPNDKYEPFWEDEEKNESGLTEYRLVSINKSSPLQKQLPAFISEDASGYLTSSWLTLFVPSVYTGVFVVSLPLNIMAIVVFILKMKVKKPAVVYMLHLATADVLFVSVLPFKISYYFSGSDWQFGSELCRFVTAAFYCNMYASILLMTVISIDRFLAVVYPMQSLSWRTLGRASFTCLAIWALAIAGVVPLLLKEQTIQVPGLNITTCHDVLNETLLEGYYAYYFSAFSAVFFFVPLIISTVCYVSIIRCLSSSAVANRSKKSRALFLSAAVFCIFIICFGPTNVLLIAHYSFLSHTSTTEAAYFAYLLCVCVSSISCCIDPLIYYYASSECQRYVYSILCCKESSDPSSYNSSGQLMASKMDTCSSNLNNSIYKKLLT
In words: Inhibition of SFLLRN-NH2-stimulated PAR1-mediated platelet activation in […] assessed as surface expression of P-selectin at 10 uM after 20 mins by flow cytometry. Type of series: cell-based.

The test system of series [3] is Plasma. Briefly: Metabolic stability in human plasma assessed as compound remaining at 5 uM after 5 hrs. Type of series: ADME, cell-free. In outline:
(§1)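 Compound incubated in human or mouse plasma; stability reported as percent remaining after 5 h.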

Series [4] deals with Plasma. Briefly: Plasma protein binding in human. Format: ADME, cell-free.
Series [5] relates to Plasma. Briefly: Metabolic stability in mouse plasma assessed as compound remaining at 5 uM after 5 hrs. Type of series: ADME, cell-free. Put shortly:
as §1

The target in series [6] is T1, Proteinase-activated receptor 1 (Homo sapiens). Briefly: Inhibition of SFLLRN-NH2-stimulated PAR1-mediated platelet activation in platelet-rich human plasma assessed as surface expression of P-selectin at 3 uM after 20 mins by flow cytometry. As to conditions: Platelets, in the assay text read “gel-filtered human platelets” for “platelet-rich human plasma”. Put shortly:
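Gel-filtered human platelets (0.5–1 × 10⁸/mL) exposed to antagonist at 3 μM, then challenged with 5 μM SFLLRN for 10 min. Platelets stained with PE-conjugated AC1.2 anti-P-selectin antibody for 20 min at 37 °C, diluted in PBS and measured immediately by flow cytometry.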

Series [7] in a line: Solubility of the compound in phosphate buffered saline. Format: physicochemical. As to conditions: buffer.
Series [8] deals with T1, Proteinase-activated receptor 1 (Homo sapiens). To be noted: 3 uM.
Series [9] concerns the target cGMP-inhibited 3',5'-cyclic phosphodiesterase 3A (Homo sapiens) (UniProt Q14432). Briefly: Inhibition of PDE3A.
In series [10] the target is T1, Proteinase-activated receptor 1 (Homo sapiens). As to conditions: 3 uM. The source holds these as a separate data set.
Series [11] has the same target. To be noted: Plasma, 3 uM.
Series [12] has the same target. To be noted: Plasma, 3 uM. The source holds these as a separate data set.
Series [13] shares this target. To be noted: 3 uM. This is another data set of the same source.
Series [14] has the same target. To be noted: Plasma, 3 uM. This is another data set of the same source.
For series [15] the target is unchanged. As to conditions: 3 uM. This is another data set of the same source.
The target is the same in series [16]. To be noted: Plasma, 3 uM. This is another data set of the same source.
In series [17] the target is T2, Proteinase-activated receptor 1 (Homo sapiens, UniProt P25116).
T2 sequence (P25116 whole entry): T1 sequence (whole entry)
Briefly: Inhibition of SFLLRN-NH2-stimulated PAR1-mediated platelet activation in […] assessed as surface expression of P-selectin after 20 mins by flow cytometry. Details: species or system Plasma. Background: Flow cytometry measures light scatter and fluorescence of single cells or particles in a stream.

The target of series [18] is T1, Proteinase-activated receptor 1 (Homo sapiens). As to conditions: 3 uM. This is another data set of the same source.

Chain of cGMP-inhibited 3',5'-cyclic phosphodiesterase 3A (Homo sapiens) (Q14432 whole entry): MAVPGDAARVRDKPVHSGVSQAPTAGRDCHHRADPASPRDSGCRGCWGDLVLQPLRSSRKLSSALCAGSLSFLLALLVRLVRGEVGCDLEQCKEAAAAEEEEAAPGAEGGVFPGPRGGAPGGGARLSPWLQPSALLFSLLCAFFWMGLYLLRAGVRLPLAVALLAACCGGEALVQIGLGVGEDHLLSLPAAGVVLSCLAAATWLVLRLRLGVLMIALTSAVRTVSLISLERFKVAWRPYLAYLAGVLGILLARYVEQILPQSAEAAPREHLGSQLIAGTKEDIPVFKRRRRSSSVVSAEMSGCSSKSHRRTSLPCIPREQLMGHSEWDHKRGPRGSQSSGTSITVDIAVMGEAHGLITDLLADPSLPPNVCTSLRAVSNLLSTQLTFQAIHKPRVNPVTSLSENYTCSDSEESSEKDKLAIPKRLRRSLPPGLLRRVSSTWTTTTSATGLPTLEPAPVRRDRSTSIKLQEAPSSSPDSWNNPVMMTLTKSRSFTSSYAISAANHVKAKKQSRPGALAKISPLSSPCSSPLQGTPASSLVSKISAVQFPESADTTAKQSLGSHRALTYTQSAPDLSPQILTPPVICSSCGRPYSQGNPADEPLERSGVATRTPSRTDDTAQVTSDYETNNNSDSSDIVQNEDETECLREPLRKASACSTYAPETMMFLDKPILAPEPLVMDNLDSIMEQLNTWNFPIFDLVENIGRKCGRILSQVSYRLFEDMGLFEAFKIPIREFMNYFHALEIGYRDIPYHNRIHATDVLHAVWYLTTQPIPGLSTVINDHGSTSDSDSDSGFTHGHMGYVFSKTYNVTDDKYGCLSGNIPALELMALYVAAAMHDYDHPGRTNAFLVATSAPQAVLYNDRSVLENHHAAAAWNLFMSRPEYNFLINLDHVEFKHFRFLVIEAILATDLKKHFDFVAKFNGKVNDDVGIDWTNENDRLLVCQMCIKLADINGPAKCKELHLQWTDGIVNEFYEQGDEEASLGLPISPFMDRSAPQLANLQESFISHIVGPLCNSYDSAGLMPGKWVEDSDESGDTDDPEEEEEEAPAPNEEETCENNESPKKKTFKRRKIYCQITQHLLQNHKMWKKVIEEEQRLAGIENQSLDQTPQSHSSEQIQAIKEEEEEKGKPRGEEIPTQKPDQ

For `CCS(=O)(=O)Nc1cccc(NC(=O)c2ccccc2Br)c1`, the PPB in the series with Plasma [1] is recorded as 69%; with Plasma [4] it was 93%. Further, the inhibition (in general, how much of the control response was suppressed) in series [2] amounted to 27%. Further, the Stability in the series with Plasma [3] was 99%; in the series on Plasma [5] it was over 99%.

As for `CCCC(=O)Nc1cccc(NC(=O)c2cccc(Oc3ccccc3)c2)c1`, the inhibition in series [6] turned out to be 65%.

For the molecule `CCCC(=O)Nc1cccc(NC(=O)c2ccccc2Br)c1`, in series [7], the solubility (in general, the concentration that dissolves in the medium under given conditions) amounted to 40 µM (≈ 14.4 µg/mL). Also, the inhibition result in series [8], in [9], in series [11], in series [12], in series [14] and in [15] was “inactive” throughout. The inhibition entry in series [16] and in series [18] was “inactive” throughout. Also, the inhibition in series [2] is over 99%. In addition, the inhibition result in [10] and in series [13] was “Active” each time. Moreover, the Stability came out at 80% with Plasma [3] and 2% in the series with Plasma [5]. In addition, the PPB with Plasma [4] worked out at 97%. In addition, the IC50 – broadly, the concentration that inhibits the measured activity by half – in series [17] is 260 nM.

On to `Cc1ccccc1C(=O)Nc1cccc(NC(=O)CC(C)C)c1`, for which the results for the PPB with Plasma [1] and in the series on Plasma [4] were 83% and 96%, respectively. Also, the inhibition in series [2] is over 99%. The Stability in the series with Plasma [3] was over 99%; with Plasma [5], 69%. Besides, the half-inhibitory concentration (IC50) in series [17] came to 1120 nM.

With `CCCC(=O)N(C)c1cccc(NC(=O)c2ccccc2Br)c1`, the PPB was found to be 85% with Plasma [1] and 98% in the series on Plasma [4]. The inhibition in series [2] worked out at 8%. The results for the Stability with Plasma [3] and in the series with Plasma [5] were 90% and 85%, respectively.

In the case of `CCOC(=O)Nc1cccc(NC(=O)c2ccccc2Br)c1`, the PPB in the series on Plasma [1] came to 87%; in the series on Plasma [4], 95%. In addition, the inhibition in series [2] was 98%. The values for the Stability with Plasma [3] and in the series on Plasma [5] were 85% and 56%, respectively. Also, the IC50 in series [17] came to 2640 nM.

On to `CCCC(=O)Nc1cccc(NC(=O)c2cccc(Cl)c2)c1`, for which the inhibition in series [6] was 80%.

Regarding `CN(C(=O)c1ccccc1Br)c1cccc(NC(=O)C2CCCC2)c1`, the PPB with Plasma [1] is on record as 90%; with Plasma [4], 95%. The inhibition in series [2] was under 1%. The Stability with Plasma [3] was 64%; in the series on Plasma [5] it was 40%.

In the case of `CCC(=O)Nc1cccc(NC(=O)c2ccccc2Br)c1`, the inhibition in series [6] came out at 95%. Moreover, the half-maximal inhibitory concentration (IC50) in series [17] came to 1680 nM.

Take `CCCCNc1cccc(NC(=O)c2ccccc2Br)c1`: the values for the PPB with Plasma [1] and with Plasma [4] were 96% and 97%, respectively. Besides, the inhibition in series [2] is over 99%. The Stability turned out to be 99% in the series on Plasma [3] and 97% with Plasma [5]. For the same molecule, the concentration for half-maximal inhibition (IC50) in series [17] was found to be 340 nM.

The molecule `CC(C)CC(=O)Nc1cccc(NC(=O)c2ccccc2Br)c1` displayed a solubility in series [7] of 20 µM (≈ 7.51 µg/mL). Besides, the results for the PPB in the series on Plasma [1] and with Plasma [4] were 87% and 93%, respectively. Moreover, the inhibition in series [2] is over 99%. Also, the Stability in the series with Plasma [3] turned out to be 90%; in the series on Plasma [5], 65%. Moreover, in series [17], the IC50 was determined as 290 nM.
